NR2E3 ag-1 = NR2E3 agonists in two-hybrid cells, primary screen, cell-based, luminescence, CHO-S, Gal4-NCOR/VP16-NR2E3 | luciferase | inhibition of corepressor binding, % at 3.98 µM | 360,000 compounds, 0.35% hits | AID 602229, 2012;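 active means inhibition above the mean of all tested compounds plus 3 SD, cut at about 70% in these data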;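 further: higher means lower luciferase signal from less NR2E3 corepressor binding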
Jurkat NFkB inh = inhibitors of induced NF-kB luciferase reporter, primary screen, TCR NF-kB activation inhibitor project, cell-based, luminescence, uHTS | 330,000 compounds, 0.53% hits | AID 435003, 2010 | inhibition, % at 4 µM | Jurkat, PMA/ionomycin-induced NF-kB luciferase reporter; in the data active means inhibition above about 50%
GalR3 antag = GalR3 antagonists in HEK293 cells, primary screen, cell-based, fluorescence readout. Galanin receptor type 3 (Homo sapiens), O60755. HEK293 GalR3-CNG cAMP membrane potential fluorescence; galR3 body fused to GalR1 C-terminus. inhibition, % at 3 µM. 360,000 compounds, 0.44% hits. AID 651719, 2012;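 active means inhibition above the screen-wide average plus 3 SD, cut at about 13% in these data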;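 further: forskolin and galanin both at EC90 stimulate the cells; cAMP rise reported by CNG channel membrane potential dye signal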
Target sequence (O60755 1-299 limits assumed): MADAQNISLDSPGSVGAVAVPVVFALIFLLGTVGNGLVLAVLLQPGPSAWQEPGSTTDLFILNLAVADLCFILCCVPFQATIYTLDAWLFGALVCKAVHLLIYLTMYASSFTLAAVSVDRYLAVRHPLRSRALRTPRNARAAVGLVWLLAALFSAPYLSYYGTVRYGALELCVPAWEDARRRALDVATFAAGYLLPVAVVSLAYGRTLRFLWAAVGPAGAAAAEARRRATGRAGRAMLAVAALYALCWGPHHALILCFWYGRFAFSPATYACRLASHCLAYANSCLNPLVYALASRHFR
697 NFkB inh = inhibitors of PMA/ionomycin-induced NF-kB reporter, 697 cells, primary screen, B-cell NF-kB inhibitor project, cell-based, luminescence, uHTS. 697 B-cell NF-kB luciferase reporter, 16 h. inhibition, % at 4 µM. 330,000 compounds, 0.33% hits; in the data active means inhibition above about 35%
GASC-1 inh = inhibitors of GASC-1 histone demethylase, primary screen, biochemical, fluorescence, DELFIA europium; Lysine-specific demethylase 4C (Homo sapiens), Q9H3R0; GST-JMJD2C(1-420) H3K9me3 demethylation; inhibition, % at 2.35 µM; 330,000 compounds, 0.069% hits;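 active means more than half of a compound's replicate wells show inhibition beyond 50%, single wells judged on their own value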;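 further: signal counts dimethyl H3K9 product captured on neutravidin plate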
Target sequence (Q9H3R0 1-420 limits assumed): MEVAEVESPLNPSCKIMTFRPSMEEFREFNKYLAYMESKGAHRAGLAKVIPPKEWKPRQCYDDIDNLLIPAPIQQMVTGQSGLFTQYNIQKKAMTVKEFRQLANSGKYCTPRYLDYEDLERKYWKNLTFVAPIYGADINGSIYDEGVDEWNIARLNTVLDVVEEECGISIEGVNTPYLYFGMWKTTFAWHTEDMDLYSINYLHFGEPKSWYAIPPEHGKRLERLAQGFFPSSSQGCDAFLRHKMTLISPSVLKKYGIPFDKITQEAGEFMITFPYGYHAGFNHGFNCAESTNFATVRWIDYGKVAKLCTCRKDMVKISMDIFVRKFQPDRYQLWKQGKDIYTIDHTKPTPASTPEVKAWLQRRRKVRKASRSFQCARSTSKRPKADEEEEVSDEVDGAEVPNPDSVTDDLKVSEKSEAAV
NR2E3 ag-2 = inhibitors of NR2E3-RetCOR corepressor binding, primary screen, NR2E3 agonist project, biochemical, TR-FRET, GST-NR2E3, biotin-RetCOR; Photoreceptor-specific nuclear receptor (Homo sapiens), Q9Y5X4; 1536-well; inhibition of corepressor binding, % at 4.78 µM; 320,000 compounds, 0.12% hits;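 active means percent inhibition above the cutoff of mean plus 3 SD of all tested compounds, set per screening campaign, cut at about 20% in these data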
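Material – GST-tagged NR2E3 plus biotinylated RetCOR corepressor · Quantity – NR2E3 fusion 1.35 nM · Times – 5 h incubation at 4 °C · Medium – pH 7.5 Tris-based buffer · Technique – TR-FRET, Eu(K)-anti-GST donor, streptavidin-D2 acceptor, ex 340, em 617/671 nm · Benchmarks – high control biotin, low control 0.6% DMSO · Format – 1536-well plates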
Jurkat NFkB conf = PMA/ionomycin-induced NF-kB reporter inhibitors, Jurkat retest, confirmation, T-cell NF-kB inhibitor project, cell-based, luminescence, single concentration | shares compounds with Jurkat NFkB inh | Jurkat NF-kB luciferase, 16 h | inhibition, % at 4 µM | 2,700 compounds, 27% hits;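 active means inhibition reaching about 45% at 4 µM in either replicate, limit read from the data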
Each line names hits and unclear results; the compound was inactive in the other large screens (follow-up assays come after a bar, where shown). The list is not random: actives were taken first. Their share in the collection is about 1.5%.

Fc1ccc(-c2cn3cc(C(F)(F)F)cc(Cl)c3n2)cc1	none | Jurkat NFkB conf inactive
COc1ccc(-n2cc(-c3ccc(C)cc3)[n+]3c2SCC3)cc1	Jurkat NFkB inh 59.6 | Jurkat NFkB conf 55.7
Cc1ccc2oc(C(=O)Nc3cc(C)on3)c(C)c2c1	none | Jurkat NFkB conf inactive
Cc1ccc(Nc2cc(C)nn2-c2nc(C)cc(=O)[nH]2)cc1	NR2E3 ag-1 108.6, Jurkat NFkB inh 97.4 (no result: GalR3 antag) | Jurkat NFkB conf 67.5
COc1ccc(-n2c(=S)[nH]c3cc(C(=O)NCCCN4CCCC4=O)ccc3c2=O)c(OC)c1	none
CC(C)Oc1ccc(C(CCN)C2CCCCC2)cc1 (stereo not drawn)	Jurkat NFkB inh 56.1 | Jurkat NFkB conf inactive
Cc1c(CC(=O)NCC(=O)NCC(=O)N[C@@H](Cc2ccccc2)C(=O)O)c(=O)oc2c(C)c(O)ccc12	none (no result: Jurkat NFkB inh, 697 NFkB inh, GASC-1 inh, NR2E3 ag-2)
O=C(N/N=C/c1ccc([N+](=O)[O-])o1)C1CCCC1	none
CCOc1ccc2nc3cc(NCc4ccc(OC)cc4)ccc3c(N)c2c1	Jurkat NFkB inh 100 (no result: GalR3 antag) | Jurkat NFkB conf inactive
Cc1nn2c(COc3ccc(NC(=O)c4ccccc4Cl)cc3)nnc2c2ccccc12	none
CCOC(=O)CSc1nc(-c2ccccn2)ncc1OC	none
O=C(c1cc(C2CC2)nn1-c1ccccc1)N1CCN(Cc2c(F)cccc2Cl)CC1	none
Cc1cc(CCCCCCCCc2cc(C)cc(=O)o2)oc(=O)c1	none
Cc1nc(NC(=O)c2cc3c(s2)CCCCC3)sc1C(=O)N(C)C	none
S=C(c1ccc(-c2ccc(Br)cc2)o1)N1CCCCC1	none | Jurkat NFkB conf inactive
Cc1ccc([N+](=O)[O-])cc1S(=O)(=O)Nc1cccc(S(=O)(=O)Nc2ccccc2C(=O)O)c1	none (no result: NR2E3 ag-2)
COc1ccc(Cl)cc1NC(=O)CN(C)CC(=O)Nc1ccccc1N1CCOCC1	Jurkat NFkB inh 63.2 | Jurkat NFkB conf inactive
Nc1ccccc1C#CC(=O)c1ccccc1	Jurkat NFkB inh 51.8 | Jurkat NFkB conf inactive
COC(=O)c1c(-c2cccc3ccccc23)csc1NC(=O)Cc1ccc(OC)c(OC)c1	Jurkat NFkB inh 53 | Jurkat NFkB conf inactive
C/C(=N\NC(=O)c1ccncc1)c1ccc(NC(=O)c2ccc(Cl)cc2)cc1	none | Jurkat NFkB conf inactive
O=C(Nc1ccc(Cl)cc1Cl)c1ccc2c(c1)OCCO2	none | Jurkat NFkB conf inactive
C=CC[N+]1(CC(=O)NCc2ccc(NC(C)=O)cc2)CCOCC1	none
Cc1no[n+]([O-])c1COc1ccc(/C=N/n2nnnc2N)cc1	Jurkat NFkB inh 50.1 | Jurkat NFkB conf inactive
COc1cc2nc(NC(=O)c3ccco3)sc(=O)c2cc1OC	Jurkat NFkB inh 79.6 | Jurkat NFkB conf 88.9
COc1cc(OC)cc(C(=O)NNC(=O)c2ccccn2)c1	none
Cc1ccc2c(c1)C=CC(C#N)N2C(=O)c1ccccc1 (stereo not drawn)	Jurkat NFkB inh 55 | Jurkat NFkB conf inactive
CCOC(=O)C1=CCN(S(=O)(=O)c2ccc(F)cc2)C1c1ccc(Cl)c(Cl)c1 (stereo not drawn)	none (no result: NR2E3 ag-1, Jurkat NFkB inh, 697 NFkB inh, GASC-1 inh, NR2E3 ag-2)
COc1cccc(S(=O)(=O)NCc2ccc(C(=O)Nc3ccc(Cl)cc3)cc2)c1	none
COc1ccc(C(=O)c2ccc(OC)c(N)c2)cc1N	Jurkat NFkB inh 53 | Jurkat NFkB conf inactive
Cc1cccc(N2CCN(Cc3cn(C)nc3-c3ccccc3F)CC2)n1	Jurkat NFkB inh 54 | Jurkat NFkB conf inactive
N=c1c(C(=O)NCc2ccc(F)cc2)cc2c(=O)n3ccccc3nc2n1Cc1ccco1	Jurkat NFkB inh 59.4 | Jurkat NFkB conf inactive
Cn1c(N)c(C(=O)Nc2ccc3ccccc3c2)sc1=S	none | Jurkat NFkB conf inactive
COC(=O)[C@@]12C[C@@H](CC(=O)N3CCOCC3)C(=O)N(Cc3ccccc3)C1=CCC(C)(C)C2	none (no result: NR2E3 ag-1, Jurkat NFkB inh, 697 NFkB inh, GASC-1 inh, NR2E3 ag-2)
O=C(N/N=C\c1ccc(Cl)s1)C1COc2ccccc2O1 (stereo not drawn)	none
CCOc1ccc2nc(NS(=O)(=O)Cc3ccccc3)sc2c1	none
CCCn1cc(CN2CCCC(C(=O)c3ccc4c(c3)OCO4)C2)c(C)n1 (stereo not drawn)	none
C/C(=N\NC(=O)c1cc(C)nc2ccccc12)c1ccccn1	Jurkat NFkB inh 95 | Jurkat NFkB conf 45
CCOc1ccc(N(CC(=O)Nc2ccccc2C)S(=O)(=O)c2c(C)noc2C)cc1	Jurkat NFkB inh 58.4 | Jurkat NFkB conf 45.8
O=C(Nc1ccc(N2CCCCC2)cc1)c1ccccc1	none
O=C(NCc1ccco1)C1CC(c2cc(C(F)(F)F)cc(C(F)(F)F)c2)=NO1 (stereo not drawn)	Jurkat NFkB inh 61.9 | Jurkat NFkB conf inactive
CCc1ccc(-n2nc3cc(C)c(N)cc3n2)cc1	none | Jurkat NFkB conf inactive
C=CCNc1oc(-c2cccs2)nc1C#N	none
O=C1C(=O)c2ccc(-c3ccccc3)cc2-c2ccccc21	Jurkat NFkB inh 52.5 | Jurkat NFkB conf inactive
CC(C)(C)c1ccc(C(=O)Nc2ccc([N+](=O)[O-])cn2)cc1	none | Jurkat NFkB conf inactive
COc1ccc(C(=O)c2ccc(OC)cc2OC)cc1	none
O=C(Nc1ccc2c(c1)OCO2)c1ccc(Br)s1	none | Jurkat NFkB conf inactive
COc1cccc(NC(=O)Nc2ccncc2)c1	none
COc1ccc(C(=O)NNC(=O)c2ccccn2)cc1	Jurkat NFkB inh 52 | Jurkat NFkB conf 63
NC(N)=NN=C1CCCCCCCCCCC1	Jurkat NFkB inh 69.0 | Jurkat NFkB conf inactive
COc1cccc(CN2CC(C(=O)NCC3CCOCC3)CCC2=O)c1 (stereo not drawn)	none
Cc1ccc(CSc2nnc(SCC(=O)N/N=C/C=C/c3ccco3)s2)cc1	none
CCCCCCCCCCCCCCCC[n+]1cccc(C(=O)N(CC)CC)c1	Jurkat NFkB inh 85.7 | Jurkat NFkB conf 74.8

Source: PubChem BioAssay
